# Vif inh – HIV Vif self-association inhibitors, primary screen, imaging, HEK293T, single point; 340,000 tested, 0.35% active; inhibition, % at 7.49 µM; HEK293T cells, Vif self-association by quenched fluorescence, 24 h; AID 602346, 2012; in the data active = inhibition above about 50%, passing the limit was not always enough
# SR-BI uptake up – activators of SR-BI mediated DiI-HDL uptake, primary screen, ldlA[mSR-BI] CHO cells, DiI fluorescence; 3 h; 100 = double the neutral-control signal; activation, % at 12.5 µM; 320,000 tested, 0.096% active; AID 504775, 2011;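 active = mean replicate activation of at least 60% and every replicate at or above 60%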;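 note: 0% = median plate neutral-control signal and 100% = twice that signal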
#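 Assay system: LDL receptor-deficient CHO ldlA cells overexpressing murine SR-BI / Medium: BSA-supplemented, HEPES-buffered Ham's F12, pH 7.4 / Probe or stimulus: DiI-labelled HDL at 10 µg/mL final / Timing: compound with DiI-HDL co-incubation, 3 h at 37 °C / Technique: bottom-read cell fluorescence after medium removal, ex 550/em 595 nm / Measure: HDL uptake via cellular fluorescence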
# H9c2 TAG inh – inhibitors of triacylglycerol accumulation, primary screen, cell-based, uHTS, fluorescence, H9c2; AID 651582, 2012; 230,000 tested, 0.66% active; inhibition, % at 12.5 µM; H9c2 cells, Nile Red lipid (TAG) fluorescence; cells loaded with 200 µM oleic acid;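 active = pattern-corrected inhibition of lipid staining of at least 50% with the nuclear-stain viability signal not falling by more than 50%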;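 note: 0% = DMSO wells and 100% = triacsin C control wells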
# SMARCA2 activ – SMARCA2 (BRM) function activators, primary screen, cell-based, luminescence, high throughput. 370,000 tested, 1% active. AID 652017, 2013. activation, % at 9.1 µM. MG213 cells, MMTV-luciferase reporter, dexamethasone, overnight; in the data active = activation above about 7.8%;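 note: 0% = vehicle wells and 100% = reference activator wells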
# SR-BI HDL uptake – inhibitors of SR-BI mediated HDL lipid uptake, primary screen, ldlA[mSR-BI] cells, fluorescence, single point; inhibition, % at 12.5 µM; 320,000 tested, 0.96% active; Scavenger receptor class B member 1 (Mus musculus), Q61009; ldlA[mSR-BI] CHO cells, DiI-HDL uptake fluorescence, 3 h;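 active = mean replicate inhibition of at least 70% and a set share of replicates each scoring 70 or more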;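 note: 0% = median of neutral control wells and 100% = median of positive control wells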
# Target sequence (Q61009 whole entry, looked up): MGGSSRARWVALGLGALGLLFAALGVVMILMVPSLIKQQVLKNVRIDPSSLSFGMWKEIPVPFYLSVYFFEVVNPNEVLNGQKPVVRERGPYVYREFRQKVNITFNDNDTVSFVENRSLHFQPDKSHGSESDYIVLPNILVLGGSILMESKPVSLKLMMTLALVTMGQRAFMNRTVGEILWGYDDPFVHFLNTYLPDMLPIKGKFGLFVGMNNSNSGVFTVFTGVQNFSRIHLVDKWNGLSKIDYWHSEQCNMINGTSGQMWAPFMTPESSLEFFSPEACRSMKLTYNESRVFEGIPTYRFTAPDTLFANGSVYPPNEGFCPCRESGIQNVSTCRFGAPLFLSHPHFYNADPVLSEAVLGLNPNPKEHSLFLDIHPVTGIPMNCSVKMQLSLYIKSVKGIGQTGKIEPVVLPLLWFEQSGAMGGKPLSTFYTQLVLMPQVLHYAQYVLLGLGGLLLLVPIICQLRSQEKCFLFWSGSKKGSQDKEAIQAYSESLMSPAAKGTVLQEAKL
# SMARCA2 act conf – SMARCA2 (BRM) function activators, confirmation, cell-based, luminescence, triplicate. shares compounds with SMARCA2 activ. MG213 cells, MMTV-luciferase with dexamethasone, overnight; MG213 cells expressing E1A, Rb sequestered; DMSO wells 0%, reference activator 100%. activation, % at 9.1 µM. 3,500 tested, 30% active. AID 652260, 2013;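 active = activation above its plate's cutoff, the mean activation of tested wells plus 3 SD, cut at about 7.9% in these data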
# VP16 Luc act – GAL4-VP16 luciferase reporter activation, counter-screen for SMARCA2 (BRM) activator project, cell-based, pG5luc, luminescence, high throughput; 3,500 tested, 41% active; shares compounds with SMARCA2 activ; activation, % at 9.1 µM; HEK293 GAL4-VP16 pG5luc reporter; scaled: DMSO wells 0%, SAHA wells 100%; AID 686939, 2013;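 active = activation above the solvent-only control well mean plus 3 SD, averaged across control plates, cut at about 5.2% in these data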
# The depositor's hits bear a star; . = no result given. Only some compounds are listed: those with a hit (about 2.5% of all), similar ones and a draw of the others.
SMILES,Vif inh,SR-BI uptake up,H9c2 TAG inh,SMARCA2 activ,SR-BI HDL uptake,SMARCA2 act conf,VP16 Luc act
CN1CC[C@@H]2CN(S(=O)(=O)c3ccccc3)[C@H](c3ccccc3Br)C[C@@H]21,.,.,.,-1,.,.,.
CC(C)CC(=O)N1CCC(C(=O)NCC2COc3ccccc3O2)CC1 (stereo not given),.,.,.,-1,.,.,.
COc1ccc(C(=O)NCC(=O)N2CCN(c3ncccn3)CC2)cc1OC,-2,11,12,8.0*,-11,4,-1
Cc1ccc(S(=O)(=O)N2CCCC(C(=O)NCc3ccco3)C2)cc1 (stereo not given),.,.,.,10*,.,1,0
Oc1ccc(-c2nccc(-c3ccccn3)n2)cc1,-7,11,.,10*,-11,8,8.1*
O=C(O)c1cccc(-c2ccc(/C=N/Nc3ccc([N+](=O)[O-])cc3)o2)c1,-3,21,-7,1,-21,.,.
Cc1ccc(N2Cc3ccccc3C2=S)cc1,2,4,4,13*,-4,12*,11*
N#Cc1cc(Oc2cccc3cccnc23)c(-n2nnc3ccccc32)cc1C#N,-2,-19,.,14*,19,2,0
CN(C)/C=N/c1ncc(C(=O)c2ccccc2)s1,-1,24,.,14*,-24,8.7*,8.1*
O=S(=O)(CC1NCCc2ccccc21)NCc1ccc(F)cc1 (stereo not given),.,.,.,-2,.,.,.
CC(=O)N1C[C@@H](CO)[C@@H]2C[C@H]1c1ccccc1N2C,.,.,.,0,.,.,.
COc1ccc(/C=N/NC(=O)CCSc2nc3ccccc3s2)cc1OC,38,-30,.,3,30,.,.
CC(C)c1ccc(C(=O)CN2C(=O)NC3(CCc4ccccc43)C2=O)cc1 (stereo not given),4,-19,0,11*,19,3,0
C=CCNC(=O)c1c(Cl)cnn1-c1ccc(C)cc1,-14,9,.,12*,-9,6,5.4*
C=CC[C@@H]1NN2C(=O)[C@@H](C)[C@@H]3c4ccccc4C=NN3[C@@H]2c2ccccc21,.,.,.,-3,.,.,.
O=C(NCCc1ccccc1Cl)[C@@H]1CCCN1C(=O)[C@@H](NS(=O)(=O)c1ccc(F)cc1F)c1ccccc1,.,.,.,-2,.,.,.
CCOc1ccc(NC(=O)CCNS(=O)(=O)c2ccc3c(c2)oc(=O)n3C)cc1,-2,13,.,8.0*,-13,-1,-1
COc1ccc(-c2c(C)nn3c(NC4CCCC4)cc(C)nc23)cc1OC,7,-4,.,-1,4,.,.
Oc1ccc(-c2cnc(-c3ccc(O)cc3)nc2)cc1,36,-16,.,13*,16,12*,11*
O=C(c1ccc2c(c1)C(=O)NC2=O)c1ccc2c(c1)C(=O)NC2=O,.,.,.,-1,.,.,.
CCN(CC)CCCN(C(=O)c1ccc(OC)cc1)c1nc(-c2ccc(OC)cc2)cs1,3,-11,30,0,11,.,.
CN(C(=O)COC(=O)c1ccc(Cl)cc1N)C1CCCCC1,-7,-16,-1,1,16,.,.
CCCCCCCCN1C(=O)[C@@H](CC(=O)N2CCN(C(=O)C3CC3)CC2)C[C@@]2(C(=O)OC)C1=C[C@H](COCc1ccccc1)O[C@@H]2C,.,.,.,-3,.,.,.
CSc1ccc(C(=O)NCC2CCN(C(=O)C(=O)c3cc4ccccc4o3)CC2)cc1,.,.,.,-5,.,.,.
Cc1cc(N/C(=C\C(=O)c2ccccc2)c2ccccc2)ccc1Br,.,.,.,-1,.,.,.
CCOC(=O)c1csc(Nc2nc3ccc(F)cc3s2)n1,2,-31,2,11*,31,-15,20*
O=C(c1ccco1)N(Cc1cccnc1)C(c1ccccc1)c1nc2ccccc2[nH]1 (stereo not given),16,.,.,8.6*,.,11*,6.1*
O=C1c2ccccc2NC(c2cc(Cl)cc(Cl)c2O)N1CCc1ccccn1 (stereo not given),.,.,.,4,.,.,.
COCC(C)NC(=O)c1cc(OC)cc(OC)c1 (stereo not given),4,22,2,-2,-22,.,.
O=C(OC12CCCN(C1)/C(=C/c1cccnc1)C2)c1ccc(F)cc1 (stereo not given),.,.,.,-3,.,.,.

# Compound activity (PubChem BioAssay)
